# Screens as filed in PubChem.
# Redox H2O2 prof: compounds producing H2O2 with reducing agent – biochemical, NIH compound library profiling, artefact control for MLSCN library redox annotation, primary screen | DTT-dependent redox cycling H2O2, phenol red/HRP absorbance; 100% = 100 µM peroxide control, 0% = buffer | activation, % at 10 µM | 0.03% of 200,000 active;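 active = activation of at least 50% relative to the plate's high and low controls in the primary single-dose screen; inactive = activation below 50%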;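 also: compound incubated with DTT at 0.8 mM final as the reducing agent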
# Cl transport mod: modulates chloride dependent transport by human KCC2 | KCC2 cells, thallium flux FluoZin-2 fluorescence | AID 1456 | Q9H2X9 | B-score of Tl+ flux slope (higher = more flux/activation; lower = inhibition) at 10 µM | 2.2% of 190,000 active;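 active = thallium flux slope and its plate-corrected score both differing from the plate sample mean at a set confidence after two filtering rounds, in either direction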;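 also: slope of fluorescence scaled to starting intensity during 10 to 20 s after thallium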
# Dynein transport: blocks dynein driven cargo transport along microtubules; 3617.4 mouse cells, GR-EGFP nuclear translocation imaging; test concentration mostly 20 µM; stimulated with dexamethasone, 1 µM; active compounds read low; z-score, hits read low; 0.47% of 220,000 active;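 active = plate z-score of nuclear minus cytoplasmic receptor signal below a set negative limit, without overly bright fluorescence or cell loss, cut at about -3.5 in these data, passing the limit was not always enough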;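 also: z-score of nuclear minus cytoplasmic ring GR-EGFP intensity difference per well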
#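 Also added: dexamethasone, 1.0 µM final. Medium: tet-free, stripped-serum medium. Detection: fixed, Hoechst-stained cells imaged at 10x for EGFP. Read-out: nuclear-to-cytoplasmic GR-EGFP distribution per well. Times: induction 48 h, compound 1 h, agonist 30 min.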
# ROMK mod: human ROMK K+ channel modulation, primary screen. P48048. AID 1918. 2% of 130,000 active. B-score at 10 µM. Tet-inducible ROMK, thallium flux fluorescence; actives lie on both sides;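 active = signal ratio slope over the read window, or its plate-corrected B-score, at least 3 SD from the plate mean, either direction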;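 also: B-score of the F/F0 ratio slope over 7 to 12 s after thallium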
# Target sequence (P48048 whole entry, looked up): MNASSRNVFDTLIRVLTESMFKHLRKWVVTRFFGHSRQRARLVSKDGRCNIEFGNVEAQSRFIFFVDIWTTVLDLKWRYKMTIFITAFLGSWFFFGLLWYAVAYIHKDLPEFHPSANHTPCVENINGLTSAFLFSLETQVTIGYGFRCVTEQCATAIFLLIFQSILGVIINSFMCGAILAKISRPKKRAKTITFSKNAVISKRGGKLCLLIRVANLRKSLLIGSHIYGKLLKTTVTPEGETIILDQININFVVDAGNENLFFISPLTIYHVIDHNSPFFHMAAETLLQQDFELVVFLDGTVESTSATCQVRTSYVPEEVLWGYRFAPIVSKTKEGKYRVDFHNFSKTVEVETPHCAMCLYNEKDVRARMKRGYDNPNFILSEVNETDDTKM
# Autophagy HCS: autophagy modulation, high-content screen. MEF GFP-LC3 puncta imaging; test concentration mostly 10 µM. calls only at 10 µM (by protocol). 0.98% of 190,000 active. AID 463193;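 active = percentage of spot-positive cells more than 3 SD above its plate mean, without a fluorescence outlier flag or 80% toxicity; inconclusive = no clear call, values can overlap the other calls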;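 also: spot-positive cell cutoff set from DMSO-treated cells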
# KCC2 sec1: KCC2 (human) modulation, secondary assay | shares compounds with Cl transport mod | HEK293-KCC2, thallium flux, FluoZin2 fluorescence; active compounds read high | normalised thallium flux (F/F0 slope) at 10 µM | 15% of 3,700 active;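 active = thallium flux slope above the same plate's solvent-only control mean plus 3 SD; inconclusive = the two replicate wells disagree; inactive = no significant difference from solvent-only control wells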
# KCC2 bumet counter: bumetanide-insensitive thallium flux in KCC2 cells with ouabain, counter-screen | shares compounds with Cl transport mod | HEK293-KCC2 + bumetanide/ouabain, thallium flux FluoZin2; active compounds read high | normalized thallium flux at 10 µM | 49% of 3,700 active | AID 1714;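 active = thallium entry rate above the same plate's blocked-transporter control wells by more than 3 SD; inconclusive = the two repeat wells disagree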;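 also: raw slope of fluorescence over initial fluorescence between 10 and 20 s after thallium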
# KCC2 secondary2: KCC2 (human) modulation, second secondary assay; 23% of 3,700 active; normalized thallium flux at 10 µM; HEK293-KCC2, thallium flux FluoZin2 fluorescence; actives lie on both sides; F/F0 rise rate, 10–20 s post-thallium; shares compounds with Cl transport mod;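 active = thallium flux slope more than 3 SD above or below the plate's solvent-only control mean, mostly below; inconclusive = the two repeat wells disagreed; inactive = no significant shift from solvent-only controls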;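 also: raw slope with 0.1% DMSO as baseline and bumetanide as block control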
# HEK counter1: acts in parental HEK cells, KCC2 counter-screen. shares compounds with Cl transport mod. HEK293 parental cells, thallium flux FluoZin2, ouabain; baseline-ratio fluorescence slope, 10–20 s after thallium. thallium flux rate (normalised fluorescence) at 10 µM. 46% of 3,700 active. AID 1716;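 active = thallium flux rate significantly above the same plate's solvent-only control wells, beyond their mean plus 3 SD; inconclusive = the two replicate wells gave conflicting results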
# KCC2 retest ouab: confirmation of human KCC2 modulators with ouabain; HEK293-KCC2, thallium flux FluoZin2 fluorescence; bidirectional: low = inhibitor, high = activator; 48% of 3,700 active; shares compounds with Cl transport mod; raw Tl+ flux slope (below DMSO = inhibition, above = activation) at 10 µM; AID 1717;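 active = thallium flux slope beyond 3 SD from same-plate DMSO control mean in most replicates, usually higher, sometimes lower; inconclusive = repeat tests gave conflicting results; inactive = no significant difference from controls in most replicates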;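 also: slope of initial-normalized fluorescence between seconds 10 and 20 after thallium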
# HEK counter2: acts in parental HEK cells, second KCC2 counter-screen. 33% of 3,700 active. shares compounds with Cl transport mod. HEK293 parental, thallium flux FluoZin-2 fluorescence slope. thallium flux slope at 10 µM;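 active = thallium flux slope above the same plate's solvent-control mean plus 3 SD in both duplicate wells; inconclusive = duplicate wells that disagreed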;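 also: run without ouabain in cells lacking the KCC2 cotransporter; slope of fluorescence scaled to its starting value between 10 and 20 s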
# * hit, by the source's call; i = inactive; ? = inconclusive; . = no result given. Rows were chosen to be rich in hits. Some 4.1% of all compounds tested hit in one or more screens of this group.
SMILES,Redox H2O2 prof,Cl transport mod,Dynein transport,ROMK mod,Autophagy HCS,KCC2 sec1,KCC2 bumet counter,KCC2 secondary2,HEK counter1,KCC2 retest ouab,HEK counter2
Cc1ccc(S(=O)(=O)N2CCC(=O)N(C(COCc3cccc(C)c3)Cc3ccccc3)CC2)cc1 (stereo unspecified),0.9,-1.7,-0.198,-1.68,i,.,.,.,.,.,.
O=C(CSc1ccc(Cl)cc1)NC1CCCC1,1.2,0.0566,-0.426,.,i,.,.,.,.,.,.
Cc1ccc(NC(=O)CSc2nccn2Cc2ccccc2)cc1C,2.6,-3.07*,-2.46,.,i,?,0.00416,0.029,0.00528*,0.0198*,0.0092
Cc1ccc(/C=C/C(=O)c2ccc(N3CCOCC3)cc2)s1,-0.8,-0.75,0.405,0.911,i,.,.,.,.,.,.
COC(=O)c1cccc(C(=O)N2CCCC(CNC(=O)c3ccccc3Cl)C2)c1 (stereo unspecified),.,6.79e-05,-0.465,.,.,.,.,.,.,.,.
Cc1ccc(S(=O)(=O)NN2C(=O)/C(=C/c3cccs3)SC2=S)cc1,.,27.4*,0.281,0.447,.,0.00623,0.0533*,0.0495*,0.0453*,0.0514*,0.0432*
CNC(=O)CSc1nc(N)c2c3c(sc2n1)CCC3,1.8,-5.85*,-0.391,.,i,0.0109,0.00649,0.034,0.00773,0.022,0.0103
CC(C)CCNC(=O)COC(=O)/C=C/c1ccc2ccccc2n1,0.0,-3.95*,-0.516,-0.291,i,0.0166,0.00525,0.0238*,0.00763,0.0135*,0.0098
CCn1c(SCc2ccccc2Cl)nc2ccccc21,2.3,-0.276,-0.707,.,i,.,.,.,.,.,.
COc1ccc(CNCc2cn(-c3cccc(F)c3)nc2-c2ccc(C)o2)cc1,-1.3,.,1.64,-0.563,i,.,.,.,.,.,.
Cn1ncc2c(Nc3ccc([N+](=O)[O-])cc3)nc(Cl)nc21,.,-0.296,-0.0245,.,.,.,.,.,.,.,.
CCOc1ccc(-c2ccc(SCC(=O)Nc3nnc(CC)s3)nn2)cc1,-1.2,4.04*,-0.206,1.63,i,0.00578,0.00775*,0.0336,0.0102*,?,0.0131*
CSc1nc(=S)cc(C)[nH]1,.,16.1*,0.617,.,.,0.00779,0.0181*,0.0386*,0.0224*,0.0282*,0.0231*
COc1c(C)cc(C(=O)C2CCCN(C(=O)c3ccc4cc[nH]c4c3)C2)cc1C (stereo unspecified),-1.8,.,0.0174,0.0899,i,.,.,.,.,.,.
COc1cc(OC)c(N(C)S(=O)(=O)c2cccc(C(=O)NC3=NCCS3)c2)cc1Cl,.,-3.66,-0.1,.,.,.,.,.,.,.,.
Fc1ccc(NC(=S)N2CCCC2)cc1Cl,-0.3,-0.147,-0.672,-1.96,i,.,.,.,.,.,.
COc1ccc(-c2cc(C(F)(F)F)c3c(=O)n(-c4ccccc4)[nH]c3n2)cc1,1.2,-5.21*,-0.695,.,i,0.00721,0.00747,0.0302,0.00694,0.0179*,0.0106
S=C(N/N=C/c1cccc2ccccc12)Nc1cccc(Cl)c1,.,3.38*,-0.0738,0.705,.,0.00886,0.00694,0.0289,0.0116*,0.0294*,0.0103
CCN(CC)C(=S)Nc1ccc2nc3n(c(=O)c2c1)CCCCC3,0.6,.,3.28,0.0895,i,.,.,.,.,.,.
CCOC(=O)N1CCN(C(=O)CSc2ccc(-c3ccncc3)nn2)CC1,-0.7,-0.373,0.469,0.497,i,.,.,.,.,.,.
COc1ccc(NC(=S)NC(NC(C)=O)C(Cl)(Cl)Cl)c([N+](=O)[O-])c1 (stereo unspecified),0.5,0.502,-0.623,.,i,.,.,.,.,.,.
CC(C)c1cccc(O)c(=O)c1,-0.3,9.07*,0.112,0.00339,i,0.00832,0.0163*,0.0319,0.0129*,0.0262*,?
Cc1ccc(-n2c(C)nn(Cc3ccc([N+](=O)[O-])cc3)c2=O)cc1,-0.3,0.6,-0.254,-0.296,i,.,.,.,.,.,.
Cc1ccccc1C(=O)NC(=S)N(C)CCc1ccccn1,-1.9,1.15,-0.0532,0.0274,i,.,.,.,.,.,.
O=C(CSCc1ccc(Cl)cc1)Nc1cc([N+](=O)[O-])ccc1O,2.3,-3.4*,-1.32,-2.5,i,0.00558,0.004,0.022*,0.00623*,0.0144*,0.0083*
SMILES,Redox H2O2 prof,Cl transport mod,Dynein transport,ROMK mod,Autophagy HCS,KCC2 sec1,KCC2 bumet counter,KCC2 secondary2,HEK counter1,KCC2 retest ouab,HEK counter2
Cc1cc(CC(C)C)n(-c2nc3ccccc3c(=O)n2OCC(=O)N(C)C)n1,0.5,10*,-0.115,1.02,i,0.0074,0.0255*,0.0359,0.0239*,0.0318*,0.0173*
N#Cc1nc(COc2ccccc2F)oc1N1CCCCCC1,-2.8,.,1.1,.,i,.,.,.,.,.,.
N#Cc1nc(COc2ccccc2F)oc1NCCc1ccccc1,-0.1,.,0.0353,0.0687,i,0.00534,?,0.0248*,0.00643*,0.0141*,0.0103
Cc1occc1C(=O)Nc1nnc(C(F)(F)F)s1,-2.4,0.362,-0.24,.,i,.,.,.,.,.,.
COCCn1cnc2c(c1=O)c1nc3ccccc3nc1n2/N=C/c1cccc(OC)c1,.,-0.00924,8.39,3.06,.,.,.,.,.,.,.
CCOC(=O)CCC(=O)NNC(=O)COc1ccc(C(C)C)cc1Br,-1.1,-1.03,-0.083,0.807,i,.,.,.,.,.,.
O=c1oc2ccccc2c(Nc2cc3ccccc3cc2O)c1[N+](=O)[O-],-1.5,-4.3*,2.34,1.74,i,0.00647,0.00457,?,0.00646,0.0161*,0.00832*
Fc1ccc(NC(=S)NCc2cccnc2)cc1,-1.8,0.0646,0.73,0.286,i,.,.,.,.,.,.
CCCn1cnc2sc(CC)cc2c1=O,-0.1,.,-0.688,-1.33,i,.,.,.,.,.,.
Cc1ccc(NC(=S)N/N=C2/CCCCc3ccccc32)cc1,.,32.6*,-0.439,.,.,0.00728,0.0404*,?,0.0325*,0.0328*,0.0309*
